Measured values pooled from the literature.
Protocols differ between the studies behind these lines.
Target: Calcium/calmodulin-dependent protein kinase type II subunit beta (CAMK2B, Homo sapiens, UniProt Q13554)

For `c1ccc(CNc2nc(N3CCOc4ccccc43)nc3c2CCCC3)cc1`, the inhibition was 12.7% (target engagement in cells, inhibitor, chemoproteomics; 20 mM).
The remaining activity of `O=c1c2ccccc2[nH]c(=S)n1CCN1CCC(=C(c2ccc(F)cc2)c2ccc(F)cc2)CC1` is reported as 102% (enzyme activity, inhibitor; 0.5 µM).
`Cc1cc(NC(=O)c2cccc3cc(-c4cccc5[nH]nc(N)c45)ccc23)ccc1F` gave an activity vs control of 94% (enzyme activity, inhibitor; 0.1 µM).
`CC(C)(C)c1nc(-c2cccc(NS(=O)(=O)c3c(F)cccc3F)c2F)c(-c2ccnc(N)n2)s1` has a remaining activity of 78% (enzyme activity, inhibitor, radiometric; 1 µM).
`C[S+]([O-])c1ccc(-c2nc(-c3ccncc3)c(-c3ccc(F)cc3)[nH]2)cc1` (stereo not drawn) has a remaining signal of 97.6% (cell-free assay; 0.5 µM).
The remaining activity of `O=C(Nc1cnn(-c2csc(C(=O)NC3COC3)c2)c1)Nc1c(F)cccc1Cl` is reported as 99.1% (enzyme activity, inhibitor; 5 µM).
For `CCN(CC)CCNC(=O)c1c(C)[nH]c(/C=C2\C(=O)Nc3ccc(F)cc32)c1C`, the inhibition was 57% (enzyme activity, inhibitor; 0.3 µM).
`CO[C@@H](C)c1c(Nc2ccc([C@H](N(C)C(=O)C3CCS(=O)(=O)CC3)C(F)(F)F)cc2)cnc2cc(Cl)nn12` gave a remaining binding of 94% (cell-free assay, competition with immobilised ligand; 1 µM).
For `CCCOc1ccc(OC)c(F)c1C(=O)c1ccc(C(=O)N[C@@H]2CNC[C@H]2NC(=O)c2ccc3[nH]ncc3c2)cc1`, the remaining activity was 53% (enzyme activity, inhibitor; 10 µM).
For `O=C1NC(=O)c2cc(Nc3ccc(F)cc3)c(Nc3ccc(F)cc3)cc21`, the remaining signal was 98.7% (cell-free assay; 0.5 µM).
For `Cc1cc(-n2nc(Cc3cc(F)cc(C(F)(F)F)c3)nc2C)ccc1C(N)=O`, the remaining binding was 100% (cell-free assay, competition with immobilised ligand; 1 µM).
`Cc1ncc([N+](=O)[O-])n1C(=NO)c1ccccc1C(F)(F)F` has an inhibition of 13.6% (enzyme activity, inhibitor; 10 µM).
The remaining signal of `O=C1Nc2ccc(Cl)cc2C1=Cc1cc(Cl)c(O)c(Cl)c1` is reported as 92% (cell-free assay; 0.5 µM).
The remaining binding of `C[C@@H]1CN(c2cc(-c3nn(C)c4ccc(OC5(C)CC5)cc34)ncn2)C[C@H](C)O1` is reported as 96% (cell-free assay, competition with immobilised ligand; 1 µM).
`COc1cccc2c(NCc3ccccc3)nc(-n3c(N)nc4ccccc43)nc12` gave an inhibition of -1.1% (target engagement in cells, inhibitor, chemoproteomics; 20 mM).
With `CC(C)(O)[C@H]1CC[C@H](Nc2ccc3ncc(-c4cccc(C(F)(F)F)c4)n3n2)CC1` the remaining activity was 96.9% (enzyme activity, inhibitor; 1 µM).
The remaining binding of `O=C(NCc1ncc(C(F)(F)F)cc1Cl)c1ccc2c(c1)C1(CCS(=O)(=O)CC1)[C@@H](C1CC1)N2S(=O)(=O)c1ccc(F)cc1` is reported as 92% (cell-free assay, competition with immobilised ligand; 1 µM).
`Cc1ccc(NC(=O)c2ccc(C)c(C(F)(F)F)c2)cc1C#Cc1nn(C2CCC(O)CC2)c2ncnc(N)c12` (stereo not drawn) has a remaining signal of 85% (cell-free assay; 10 µM).
`Cc1ccc(C(=O)Nc2ccc(CN3CCN(C)CC3)c(C(F)(F)F)c2)cc1C#Cc1cnc2cccnn12` has a remaining activity of 97% (enzyme activity, inhibitor; 23.5 nM).
`N#CCCc1ccc2c(c1)-c1[nH]c3ccc([N+](=O)[O-])cc3c1CC(=O)N2` gave a remaining signal of 99.3% (cell-free assay; 0.5 µM).
The inhibition of `CNC(=O)c1cc(Oc2ccc(NC(=O)Nc3ccc(Cl)c(C(F)(F)F)c3)cc2)ccn1` is reported as 27% (enzyme activity, inhibitor; 0.3 µM).
The remaining activity of `COc1cc(Cl)c(C(=O)N[C@@H](CN[C@H]2CC[C@@H](N)CC2)Cc2ccc(C#N)cc2)cc1-c1ccc(CN[C@H](C)c2ccc(C)cc2)o1` is reported as 94% (enzyme activity, inhibitor; 1 µM).
For `Nc1c(C(=O)NCc2ccc(C(=O)NCCCC3CCCCC3)cc2)cnn1-c1ccccc1`, the remaining binding was 100% (cell-free assay, competition with immobilised ligand; 0.1 µM).
`COc1cc2ncnc(Nc3ccc(Oc4ccccc4)cc3C)c2cc1OC` has an inhibition of 8% (enzyme activity, inhibitor; 1 µM).
The remaining binding of `CCCCN(CCCC)C(=O)CN1C[C@H](c2cc(OC)c3c(c2)OCO3)[C@@H](C(=O)O)[C@@H]1CC(C)(C)CCC` is reported as 100% (cell-free assay, competition with immobilised ligand; 1 µM).
With `CC/C(=N\NC(=O)NCc1cccc(O)c1)c1ccc(O)c(C)c1O` the inhibition was -4% (enzyme activity, inhibitor; 0.1 µM).
For `O=C(NC[C@@H]1[C@H]2CN(C(=O)OCc3cc(C(F)(F)F)cc(C(F)(F)F)c3)C[C@@H]12)c1ccc2[nH]nnc2c1`, the remaining binding was 100% (cell-free assay, competition with immobilised ligand; 1 µM).
The inhibition of `Cc1ccc(Nc2nccc(N(C)c3ccc4c(C)n(C)nc4c3)n2)cc1S(N)(=O)=O` is reported as 29% (enzyme activity, inhibitor; 10 µM).
The remaining signal of `CS(=O)(=O)CCNCc1ccc(-c2ccc3ncnc(Nc4ccc(OCc5cccc(F)c5)c(Cl)c4)c3c2)o1` is reported as 93.8% (cell-free assay; 0.5 µM).
`O=C1NC(c2ccccn2)Sc2ccccc21` (stereo not drawn) has a remaining binding of 100% (cell-free assay, competition with immobilised ligand; 1 µM).
